Source: ChEMBL document CHEMBL4130355, “Development of a series of novel 4-anlinoquinazoline derivatives possessing quinazoline skeleton: Design, synthesis, EGFR kinase inhibitory efficacy, and evaluation of anticancer activities in vitro” (Eur J Med Chem, 2017)
Activity calls are given as the source filed them. The calls are words filed in the database; no cut-off is given here.

Assays:
HepG2 [1] = experiment: Cytotoxicity against human HepG2 cells at 40 uM after 48 hrs by LDH release assay (reference value: 100%); type: functional
In short: (§1)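 HepG2 seeded at 1.0 × 10^5 cells/well, grown 24 h at 37 °C in 5% CO2, then dosed for 48 h. LDH in supernatant read on plate reader per kit. Maximal release (100% cytotoxicity) came from lysis with 2% (V/V) lysate for 1 h at 37 °C; medium-only cells served as natural release. Triplicate, three independent runs.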

[2] = molecular target: T1, Epidermal growth factor receptor (Homo sapiens, UniProt P00533); settings: HEK293, at 10 pM
T1 sequence (P00533 whole entry): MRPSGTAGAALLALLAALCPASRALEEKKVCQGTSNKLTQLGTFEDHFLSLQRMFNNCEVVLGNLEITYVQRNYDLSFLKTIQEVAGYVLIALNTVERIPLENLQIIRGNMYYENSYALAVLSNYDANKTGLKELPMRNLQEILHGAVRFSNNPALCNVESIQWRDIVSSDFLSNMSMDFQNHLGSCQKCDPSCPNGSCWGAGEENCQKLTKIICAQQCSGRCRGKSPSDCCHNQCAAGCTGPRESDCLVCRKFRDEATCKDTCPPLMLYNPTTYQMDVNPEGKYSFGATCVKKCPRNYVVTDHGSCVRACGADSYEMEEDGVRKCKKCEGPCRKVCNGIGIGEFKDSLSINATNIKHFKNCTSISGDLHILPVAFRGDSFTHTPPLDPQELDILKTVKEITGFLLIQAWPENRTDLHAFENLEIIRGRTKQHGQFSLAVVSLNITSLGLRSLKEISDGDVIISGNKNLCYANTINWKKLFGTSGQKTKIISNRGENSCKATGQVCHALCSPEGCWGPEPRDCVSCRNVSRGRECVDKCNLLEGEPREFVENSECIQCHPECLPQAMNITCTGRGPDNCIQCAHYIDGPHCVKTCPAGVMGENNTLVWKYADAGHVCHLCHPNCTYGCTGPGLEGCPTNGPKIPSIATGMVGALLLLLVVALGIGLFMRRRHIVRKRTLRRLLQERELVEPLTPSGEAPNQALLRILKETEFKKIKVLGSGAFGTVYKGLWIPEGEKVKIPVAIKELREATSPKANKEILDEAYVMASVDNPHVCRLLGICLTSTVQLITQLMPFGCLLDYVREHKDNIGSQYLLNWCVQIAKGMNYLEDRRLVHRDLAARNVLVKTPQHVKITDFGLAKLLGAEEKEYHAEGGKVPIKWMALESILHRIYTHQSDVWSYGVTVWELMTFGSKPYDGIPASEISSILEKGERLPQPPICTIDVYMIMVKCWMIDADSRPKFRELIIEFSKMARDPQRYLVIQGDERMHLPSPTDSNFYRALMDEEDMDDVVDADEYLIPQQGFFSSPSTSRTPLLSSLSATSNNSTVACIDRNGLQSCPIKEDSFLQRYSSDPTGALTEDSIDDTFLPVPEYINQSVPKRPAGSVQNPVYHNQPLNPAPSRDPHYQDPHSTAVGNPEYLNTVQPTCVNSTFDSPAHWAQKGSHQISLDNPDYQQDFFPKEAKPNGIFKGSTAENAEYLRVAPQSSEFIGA

HepG2 [3] = experiment: Antiproliferative activity against human HepG2 cells at 10 uM after 48 hrs by MTT assay realtive to control; type: functional
In short: (§2)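 MTT assay in triplicate wells. Cells (2 × 10^3/well) were attached 24 h, then treated at 0.1, 1, 10, 50 or 100 µM for 24, 48 or 72 h. MTT added for 4 h, SDS solubilisation, absorbance at 570/650 nm. Inhibition = 1 − (OD treated − blank)/(OD control − blank). Reported as mean ± SD of three independent experiments.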

HepG2 [4] = experiment: Induction of mitochondrial membrane potential loss in human HepG2 cells assessed as mitochondrial membrane potential levels at 2.5 uM after 48 hrs by rhodamine-123 dye based FACS analysis (reference value: 90.4%); type: functional
HepG2 [5] = experiment: Induction of apoptosis in human HepG2 cells assessed as early apoptotic cells at 2.5 uM after 48 hrs by Annexin V-FITC/propidium iodide double staining-based flow cytometry (reference value: 8.7%); type: functional
HepG2 [6] = experiment: Antiproliferative activity against human HepG2 cells at 50 uM after 48 hrs by MTT assay realtive to control; type: functional; in short: as §2
HepG2 [7] = experiment: Cytotoxicity against human HepG2 cells at 5 uM after 48 hrs by LDH release assay (reference value: 100%); type: functional; in short: as §1
HepG2 [8] = experiment: Antiproliferative activity against human HepG2 cells at 10 uM after 24 hrs by MTT assay realtive to control; type: functional; in short: as §2
HepG2 [9] = experiment: Cell cycle arrest in human HepG2 assessed as decrease in cell levels at G0/G1 phase after 48 hrs by propidium iodide-staining based flow cytometry; type: functional
In short: (§3)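 HepG2 cells at 5.0 × 10^5/well were grown 24 h, then treated at 0, 2.5, 5.0 or 10.0 µM for 48 h alongside medium-only wells. Cells fixed in 70% ice-cold ethanol for ≥24 h, treated with RNase A at 37 °C for 30 min, then stained with propidium iodide for 30 min at 4 °C in the dark. DNA content read by flow cytometry. Average of at least three experiments.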

A549 [10] = experiment: Antiproliferative activity against human A549 cells at 0.1 uM after 48 hrs by MTT assay relative to control; type: functional; in short: as §2
HepG2 [11] = experiment: Induction of apoptosis in human HepG2 cells assessed as viable cells at 5 uM after 48 hrs by Annexin V-FITC/propidium iodide double staining-based flow cytometry (reference value: 86.4%); type: functional; settings: HepG2, 48 h, read-out: Activity
HepG2 [12] = experiment: Induction of apoptosis in human HepG2 cells assessed as convoluted nuclei formation at 2.5 to 20 uM after 48 hrs by Hoechst 33342/propidium iodide double staining based laser scanning confocal microscopy; type: functional, cell-based
In short: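 HepG2 plated at 5.0 × 10^4 cells/well in DMEM with 10% FBS, 24 h at 37 °C, then treated 48 h (2.5–20 µM). After two ice-cold PBS washes, cells were stained with Hoechst 33342/PI mixed 1:1 for 30 min at 37 °C in the dark, washed three times, and imaged by laser scanning confocal microscopy at 200×.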

HepG2 [13] = experiment: Induction of apoptosis in human HepG2 cells assessed as elevation in ROS levels after 48 hrs by DCFH-DA fluorescence-based spectrometry; type: functional, cell-based
In short: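 HepG2 seeded at 5.0 × 10^5 cells/mL, 24 h at 37 °C in 5% CO2, then treated 48 h. Harvested cells were washed twice in ice-cold PBS and loaded with 10 µM DCFH-DA for 30 min at 37 °C. They were then trypsinized, washed and resuspended in ice-cold HBSS, and DCF fluorescence was read on a fluorescence spectrometer.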

A549 [14] = experiment: Antiproliferative activity against human A549 cells at 0.1 uM after 24 hrs by MTT assay relative to control; type: functional; in short: as §2
HepG2 [15] = experiment: Antiproliferative activity against human HepG2 cells at 1 uM after 24 hrs by MTT assay realtive to control; type: functional; in short: as §2
HepG2 [16] = experiment: Induction of apoptosis in human HepG2 cells assessed as intracellular free Ca2+ levels at 2.5 uM after 48 hrs by FL1 channel/FACS analysis (reference value: 14.2%); type: functional
In short: (§4)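 HepG2 seeded at 5.0 × 10^5 cells/mL, 24 h at 37 °C in 5% CO2, then treated 48 h (2.5–20 µM). Harvested cells were washed in ice-cold PBS and loaded with 4 µM Fluo-3/AM for 30 min. After trypsinizing, they were washed twice and resuspended in HEPES, and fluorescence was measured in the FL-1 channel by flow cytometry. Values are averages of at least three independent experiments.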

A549 [17] = experiment: Antiproliferative activity against human A549 cells at 50 uM after 24 hrs by MTT assay relative to control; type: functional; in short: as §2
[18] = molecular target: T1, Epidermal growth factor receptor; settings: HEK293, at 0.01 µM
HepG2 [19] = experiment: Antiproliferative activity against human HepG2 cells at 50 uM after 24 hrs by MTT assay realtive to control; type: functional; in short: as §2
HepG2 [20] = experiment: Induction of apoptosis in human HepG2 cells assessed as caspase-3 activity at 5 uM after 48 hrs by colorimetric assay relative to control; type: functional
In short: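 After 48 h treatment, HepG2 were rinsed in ice-cold PBS and lysed 1–1.5 h on ice in buffer with 1% DTT. Lysate was spun at 10,000×g for 1 min at 4 °C; supernatant protein was measured by Bradford. Supernatant was mixed with 2× reaction buffer (1% DTT) plus caspase-3 chromogenic peptide substrate, held 4 h at 37 °C, and read at 405 nm.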

HepG2 [21] = experiment: Induction of apoptosis in human HepG2 cells assessed as intracellular free Ca2+ levels after 48 hrs by FL1 channel/FACS analysis; type: functional, cell-based; in short: as §4
HepG2 [22] = experiment: Cell cycle arrest in human HepG2 assessed as accumulation at S phase after 48 hrs by propidium iodide-staining based flow cytometry; type: functional; in short: as §3
[23] = molecular target: T1, Epidermal growth factor receptor; settings: HEK293, at 0.001 µM
HepG2 [24] = experiment: Induction of apoptosis in human HepG2 cells assessed as late apoptotic cells at 2.5 uM after 48 hrs by Annexin V-FITC/propidium iodide double staining-based flow cytometry (reference value: 4.3%); type: functional
HepG2 [25] = experiment: Cell cycle arrest in human HepG2 assessed as accumulation at S phase at 2.5 uM after 48 hrs by propidium iodide-staining based flow cytometry (reference value: 21.46%); type: functional; in short: as §3
A549 [26] = experiment: Antiproliferative activity against human A549 cells at 10 uM after 72 hrs by MTT assay relative to control; type: functional; in short: as §2
HepG2 [27] = experiment: Cell cycle arrest in human HepG2 assessed as accumulation at S phase at 5 uM after 48 hrs by propidium iodide-staining based flow cytometry (reference value: 21.46%); type: functional; in short: as §3

Compound `COc1cc2c(Nc3ccc(C#N)cc3)ncnc2cc1OCCCN1CCC(c2ccccc2)CC1` has an Activity (HepG2 [1]) of 41.17%, an inhibition [2] of 17.9% and an Activity (HepG2 [3]) of 55.6%. It also gave an Activity (HepG2 [4]) of 88.3%, an Activity (HepG2 [5]) of 48.6% and an Activity (HepG2 [6]) of 108%. For the same compound, the Activity (HepG2 [7]) was 50.11%, the Activity (HepG2 [8]) was 63.5% and the Activity (HepG2 [9]) was “Dose-dependent effect”. The Activity (A549 [10]) was 1.3%, the viability at 5 µM (HepG2 [11]) was 17.3% and the Activity (HepG2 [12]) was “Active”. The Activity (HepG2 [13]) was “Dose-dependent effect”, the Activity (A549 [14]) was 0.8% and the Activity (HepG2 [15]) was 7.9%. It also gave an Activity (HepG2 [16]) of 41.7%, an Activity (A549 [17]) of 85.3% and an inhibition [18] of 61.8%. For the same compound, the Activity (HepG2 [19]) was 99.1%, the Activity (HepG2 [20]) was 145% and the Activity (HepG2 [21]) was “Dose-dependent effect”. The Activity (HepG2 [22]) was “Dose-dependent effect”, the inhibition [23] was 46.2% and the Activity (HepG2 [24]) was 3.8%. The Activity (HepG2 [25]) was 22.44%, the Activity (A549 [26]) was 34.1% and the Activity (HepG2 [27]) was 25.1%.
